Experimental data from ChEMBL document CHEMBL4130356, “Design, synthesis and 2D QSAR study of novel pyridine and quinolone hydrazone derivatives as potential antimicrobial and antitubercular agents” (Eur J Med Chem, 2017).
Converted amounts (≈) assume the structure as drawn. The source made the active and inactive calls. The rule behind the calls is not given here.

Assays:
[1] = tested on: Mycobacterium tuberculosis; experiment: Antimycobacterial activity against Mycobacterium tuberculosis RCMB 010126 clinical isolate after 7 days by MABA; assay type: functional
How it was run: (§1)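 Inoculum from fresh LJ culture resuspended in 7H9-S broth with casitone, glycerol and OADC, adjusted to McFarland No. 1 and diluted 1:20. Serial two-fold compound dilutions in 7H9-S; isoniazid reference. Incubated 7 days at 37°C in air, then Alamar blue added and incubated overnight. Percent inhibition = 1 − (test well/growth-control mean) × 100; MIC = lowest concentration preventing blue-to-pink change.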

Escherichia coli [2] = experiment: Antimicrobial activity against Escherichia coli RCMB 010052 assessed as diameter of zone inhibition at 100 ug/ml after 24 hrs by agar well diffusion assay; assay type: functional; details: for zone of inhibition at 100 µg/mL: RCMB 010052, 24 h, read-out: DIZ
How it was run: (§2)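 Agar well diffusion on nutrient agar plates seeded with the bacterium, using 1 cm wells. Plates were held at 4°C for 1 h for diffusion, then incubated at 37°C. Inhibition zone diameters were measured at 24 h. Ciprofloxacin was the positive control. Run in triplicate, with the mean zone reported.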

Streptococcus pneumoniae [3] = experiment: Antimicrobial activity against Streptococcus pneumoniae RCMB 010010 assessed as diameter of zone inhibition at 100 ug/ml after 24 hrs by agar well diffusion assay; assay type: functional; details: for zone of inhibition at 100 µg/mL: RCMB 010010, 24 h, read-out: DIZ; how it was run: as §2
Pseudomonas aeruginosa [4] = details: RCMB 010043, 100 ug/ml
Aspergillus fumigatus [5] = experiment: Antimicrobial activity against Aspergillus fumigatus RCMB 02568 assessed as diameter of zone inhibition at 100 ug/ml after 48 hrs by agar well diffusion assay; assay type: functional; details: for zone of inhibition at 100 µg/mL: RCMB 02568, 48 h, read-out: DIZ
How it was run: (§3)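 Agar well diffusion on malt agar plates seeded with the fungus, using 1 cm wells. Plates were held at 4°C for 1 h for diffusion, then incubated at 28°C. Inhibition zone diameters were measured at 48 h. Amphotericin B was the positive control. Run in triplicate, with the mean zone reported.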

[6] = tested on: Mycobacterium tuberculosis; experiment: Antimycobacterial activity against Mycobacterium tuberculosis RCMB 010126 clinical isolate assessed as inhibition zone after 7 days by MABA; assay type: functional; how it was run: as §1
Candida albicans [7] = experiment: Antimicrobial activity against Candida albicans RCMB 05036 assessed as diameter of zone inhibition at 100 ug/ml after 48 hrs by agar well diffusion assay; assay type: functional; details: for zone of inhibition at 100 µg/mL: RCMB 05036, 48 h, read-out: DIZ; how it was run: as §3
[8] = Selectivity index, ratio of IC50 for human WI38 cells to MIC for Mycobacterium tuberculosis RCMB 010126 clinical isolate; assay type: toxicity; details: read-out: Selectivity Index
How it was run: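 WI-38 human lung fibroblasts grown in DMEM with 10% FBS at 37°C and 5% CO2, seeded at 1×10^4 cells/well, and exposed to serial two-fold dilutions in triplicate. Viability read by crystal violet stain at 490 nm. IC50 taken from dose-response plots. Ratio uses this IC50 against the MABA MIC for M. tuberculosis.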

WI-38 = experiment: Cytotoxicity against human WI38 cells assessed as reduction in cell viability after 24 hrs by crystal violet staining-based colorimetric method; details: WI-38, 24 h
How it was run: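 WI-38 cells were grown in DMEM with 10% FBS at 37°C and 5% CO2, then seeded at 1×10^4 cells/well. Serial twofold dilutions were added, three wells per concentration. Viability was read by crystal violet stain, solubilised in 30% acetic acid, at 490 nm. Run in triplicate. IC50 was estimated from dose-response plots.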

Staphylococcus aureus [9] = experiment: Antimicrobial activity against Staphylococcus aureus RCMB 010028 assessed as diameter of zone inhibition at 100 ug/ml after 24 hrs by agar well diffusion assay; assay type: functional; details: for zone of inhibition at 100 µg/mL: RCMB 010028, 24 h, read-out: DIZ; how it was run: as §2
Candida albicans [10] = experiment: Antimicrobial activity against Candida albicans RCMB 05036 after 48 hrs by serial dilution method; assay type: functional; details: RCMB 05036, 48 h
How it was run: (§4)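 Serial twofold dilution in microtiter plates starting from a 100 mmol stock in DMSO; final concentrations 125 down to 0.12 […]. Incubated at 28°C and read on a microplate reader after 48 h. Amphotericin B was the reference. Run in triplicate, with the average taken. MIC was the lowest concentration inhibiting growth.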

Staphylococcus aureus [11] = experiment: Antimicrobial activity against Staphylococcus aureus RCMB 010028 after 24 hrs by serial dilution method; assay type: functional; details: RCMB 010028, 24 h
How it was run: as §4, with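 “37°C” for “28°C”, “24” for “48”, “Ciprofloxacin” for “Amphotericin B”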

Streptococcus pneumoniae [12] = experiment: Antimicrobial activity against Streptococcus pneumoniae RCMB 010010 after 24 hrs by serial dilution method; assay type: functional; details: RCMB 010010, 24 h
How it was run: as §4, with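 “37°C” for “28°C”, “24” for “48”, “Ciprofloxacin” for “Amphotericin B”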

Pseudomonas aeruginosa [13] = details: RCMB 010043
Aspergillus fumigatus [14] = experiment: Antimicrobial activity against Aspergillus fumigatus RCMB 02568 after 48 hrs by serial dilution method; assay type: functional; details: RCMB 02568, 48 h; how it was run: as §4
Escherichia coli [15] = experiment: Antimicrobial activity against Escherichia coli RCMB 010052 after 24 hrs by serial dilution method; assay type: functional; details: RCMB 010052, 24 h
How it was run: as §4, with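 “37°C” for “28°C”, “24” for “48”, “Ciprofloxacin” for “Amphotericin B”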

[16] = Mycobacterium tuberculosis, RCMB 010126, 168 h

Row | SMILES | MIC [1, 16] [µg/mL] | DIZ (Pseudomonas aeruginosa [4]) | inhibition zone (IZ) [6] | zone of inhibition at 100 µg/mL (Escherichia coli [2]) [mm] | MIC (Candida albicans [10]) [µg/mL] | zone of inhibition at 100 µg/mL (Streptococcus pneumoniae [3]) [mm] | MIC (Staphylococcus aureus [11]) [µg/mL] | MIC (Streptococcus pneumoniae [12]) [µg/mL] | zone of inhibition at 100 µg/mL (Aspergillus fumigatus [5]) [mm] | MIC (Pseudomonas aeruginosa [13]) | zone of inhibition at 100 µg/mL (Candida albicans [7]) [mm] | MIC (Aspergillus fumigatus [14]) [µg/mL] | zone of inhibition at 100 µg/mL (Staphylococcus aureus [9]) [mm] | MIC (Escherichia coli [15]) [µg/mL] | also measured
1 | COc1ccc(/C=N/NC(=O)c2ccc(-c3ccc(Cl)cc3)nc2C)cc1OC | 1.56 (≈ 3.81 µM) | inactive | 61.32 mm |  |  |  |  |  |  |  |  |  |  |  | diameter of the inhibition zone (DIZ) (Escherichia coli [2]): inactive; diameter of the inhibition zone (DIZ) (Streptococcus pneumoniae [3]): inactive; diameter of the inhibition zone (DIZ) (Aspergillus fumigatus [5]): inactive; diameter of the inhibition zone (DIZ) (Candida albicans [7]): inactive; selectivity ratio [8]: 284; IC50 (WI-38): 443 µg/mL (≈ 1080 µM); diameter of the inhibition zone (DIZ) (Staphylococcus aureus [9]): inactive
2 | Cc1nc(-c2ccc(Cl)cc2)ccc1C(=O)N/N=C/c1ccc(Cl)cc1Cl | 12.5 (≈ 29.8 µM) | inactive | 35.38 mm | 21.3 | 15.6 (≈ 37.3 µM) | 21.3 | 3.9 (≈ 9.31 µM) | 1.95 (≈ 4.66 µM) | 19.3 | inactive | 17.4 | 3.9 (≈ 9.31 µM) | 19.3 | 1.95 (≈ 4.66 µM) | 
3 | O=C(N/N=C/c1ccc(Cl)cc1Cl)c1c[nH]c2ccc(Cl)cc2c1=O | 99.8 (≈ 253 µM) | inactive | 18.3 mm | 20.7 | 62.5 (≈ 158 µM) | 17.5 | 15.6 (≈ 39.6 µM) | 7.81 (≈ 19.8 µM) | 16.9 | inactive | 14.1 | 15.6 (≈ 39.6 µM) | 15.7 | 1.95 (≈ 4.94 µM) | 
4 | COc1cc(/C=N/NC(=O)c2c[nH]c3ccc(Cl)cc3c2=O)cc(OC)c1OC |  | inactive | inactive | 19.3 | 31.2 (≈ 75.2 µM) | 18.4 | 15.6 (≈ 37.6 µM) | 7.81 (≈ 18.8 µM) | 18.1 | inactive | 16.3 | 7.81 (≈ 18.8 µM) | 17.3 | 3.9 (≈ 9.38 µM) | MIC [1]: inactive
5 | COc1ccc(/C=N/NC(=O)c2ccc(-c3cccc(Cl)c3)nc2C)cc1 | 1.56 (≈ 4.11 µM) | inactive | 60.42 mm | 20.3 | 7.81 (≈ 20.6 µM) | 20.9 | 3.9 (≈ 10.3 µM) | 3.9 (≈ 10.3 µM) | 20.6 | inactive | 18.2 | 1.95 (≈ 5.13 µM) | 19.6 | 3.9 (≈ 10.3 µM) | selectivity ratio [8]: 321; IC50 (WI-38): 500 µg/mL (≈ 1320 µM)
6 | COc1ccc(OC)c(/C=N/NC(=O)c2ccc(-c3cccc(Cl)c3)nc2C)c1 | 0.39 (≈ 0.952 µM) | inactive | 82.35 mm | 22.3 | 1.95 (≈ 4.76 µM) | 22.5 | 1.95 (≈ 4.76 µM) | 0.98 (≈ 2.39 µM) | 22.6 | inactive | 21.2 | 0.98 (≈ 2.39 µM) | 21.3 | 0.98 (≈ 2.39 µM) | selectivity ratio [8]: 482; IC50 (WI-38): 188 µg/mL (≈ 459 µM)
7 | Cc1ccc(/C=N/NC(=O)c2ccc(-c3cccc(Cl)c3)nc2C)cc1 | 1.56 (≈ 4.29 µM) | inactive | 61.24 mm |  |  | 13.6 |  |  |  |  |  |  | 12.6 |  | diameter of the inhibition zone (DIZ) (Escherichia coli [2]): inactive; diameter of the inhibition zone (DIZ) (Aspergillus fumigatus [5]): inactive; diameter of the inhibition zone (DIZ) (Candida albicans [7]): inactive; selectivity ratio [8]: 321; IC50 (WI-38): 500 µg/mL (≈ 1370 µM)
8 | COc1ccc(/C=N/NC(=O)c2c[nH]c3ccc(Cl)cc3c2=O)cc1OC | 25 (≈ 64.7 µM) | inactive | 31.25 mm | 21.3 | 15.6 (≈ 40.5 µM) | 19.1 | 15.6 (≈ 40.5 µM) | 3.9 (≈ 10.1 µM) | 18.4 | inactive | 16.9 | 7.81 (≈ 20.2 µM) | 17.2 | 1.95 (≈ 5.05 µM) | 
9 | COc1ccc(/C=N/NC(=O)c2c[nH]c3cc(Cl)ccc3c2=O)cc1OC |  | inactive | inactive | 20.3 | 31.2 (≈ 81 µM) | 17.3 | 1.95 (≈ 5.05 µM) | 15.6 (≈ 40.5 µM) | 20.3 | inactive | 16.2 | 3.9 (≈ 10.1 µM) | 20.6 | 3.9 (≈ 10.1 µM) | MIC [1]: inactive
10 | O=C(N/N=C/c1ccc(Cl)cc1)c1c[nH]c2ccc(Cl)cc2c1=O | 99.8 (≈ 277 µM) | inactive | 17.8 mm | 20.6 | 62.5 (≈ 174 µM) | 17.3 | 31.2 (≈ 86.8 µM) | 15.6 (≈ 43.4 µM) | 16.3 | inactive | 13.6 | 31.2 (≈ 86.8 µM) | 15.3 | 1.95 (≈ 5.41 µM) | 
11 | O=C(N/N=C/c1ccc(Cl)cc1)c1c[nH]c2cc(Cl)ccc2c1=O | 99.8 (≈ 277 µM) | inactive | 19.35 mm | 18.3 | 31.2 (≈ 86.8 µM) | 17.1 | 31.2 (≈ 86.8 µM) | 15.6 (≈ 43.4 µM) | 17.3 | inactive | 15.2 | 15.6 (≈ 43.4 µM) | 16.2 | 7.81 (≈ 21.7 µM) | 
12 | O=C(N/N=C/c1ccc(F)cc1)c1c[nH]c2ccc(Cl)cc2c1=O |  | inactive | inactive | 12.7 | 31.2 (≈ 90.9 µM) | 12.4 | 31.2 (≈ 90.9 µM) | 15.6 (≈ 45.5 µM) | 11.3 | inactive | 10.3 | 15.6 (≈ 45.5 µM) | 10.6 | 62.5 (≈ 182 µM) | MIC [1]: inactive
13 | Cc1ccc(/C=N/NC(=O)c2c[nH]c3cc(Cl)ccc3c2=O)cc1 |  | inactive | inactive | 15 | 62.5 (≈ 184 µM) | 13.9 | 62.5 (≈ 184 µM) | 62.5 (≈ 184 µM) | 13.7 | inactive | 14.5 | 62.5 (≈ 184 µM) | 14.4 | 62.5 (≈ 184 µM) | MIC [1]: inactive
14 | CC1(C)S[C@@H]2[C@H](NC(=O)[C@H](N)c3ccccc3)C(=O)N2[C@H]1C(=O)O [AMPICILLIN] |  |  |  |  |  | 23.8 | 0.98 (≈ 2.8 µM) | 0.98 (≈ 2.8 µM) |  |  |  |  | 27.4 |  | 
